Our source for the inhibition values is ChEMBL document CHEMBL4014339, “Discovery of 1,4-Benzodiazepine-2,5-dione (BZD) Derivatives as Dual Nucleotide Binding Oligomerization Domain Containing 1/2 (NOD1/NOD2) Antagonists Sensitizing Paclitaxel (PTX) To Suppress Lewis Lung Carcinoma (LLC) Growth in Vivo” (J Med Chem, 2017).

For one assay, the target named is T1, Nucleotide-binding oligomerization domain-containing protein 1 (Homo sapiens) (UniProt Q9Y239).
T1 sequence (whole entry): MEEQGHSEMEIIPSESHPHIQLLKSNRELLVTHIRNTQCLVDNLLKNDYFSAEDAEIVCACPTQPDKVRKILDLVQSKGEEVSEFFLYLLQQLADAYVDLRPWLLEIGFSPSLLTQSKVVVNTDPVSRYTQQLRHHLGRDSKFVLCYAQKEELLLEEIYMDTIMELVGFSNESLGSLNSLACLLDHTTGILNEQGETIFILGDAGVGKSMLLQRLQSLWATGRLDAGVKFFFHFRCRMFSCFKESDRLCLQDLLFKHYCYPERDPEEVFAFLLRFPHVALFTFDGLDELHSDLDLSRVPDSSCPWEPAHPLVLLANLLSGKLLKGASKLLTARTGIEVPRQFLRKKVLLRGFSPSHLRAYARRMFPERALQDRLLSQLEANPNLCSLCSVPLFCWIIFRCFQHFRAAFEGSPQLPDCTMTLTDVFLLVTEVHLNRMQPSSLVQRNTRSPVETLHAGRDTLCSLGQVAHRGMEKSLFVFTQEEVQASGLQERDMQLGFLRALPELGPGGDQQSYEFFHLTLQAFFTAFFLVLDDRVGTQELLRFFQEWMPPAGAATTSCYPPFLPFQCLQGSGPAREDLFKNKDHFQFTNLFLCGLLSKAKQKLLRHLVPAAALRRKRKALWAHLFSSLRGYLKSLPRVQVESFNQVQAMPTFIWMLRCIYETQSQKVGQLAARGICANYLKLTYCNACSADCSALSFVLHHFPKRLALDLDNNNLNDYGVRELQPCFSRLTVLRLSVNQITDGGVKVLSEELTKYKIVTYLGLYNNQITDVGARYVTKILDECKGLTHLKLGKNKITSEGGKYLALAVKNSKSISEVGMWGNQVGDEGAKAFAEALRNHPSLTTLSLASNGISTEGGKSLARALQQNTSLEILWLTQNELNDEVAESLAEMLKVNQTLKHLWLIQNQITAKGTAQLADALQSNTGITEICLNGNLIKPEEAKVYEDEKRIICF
Kind of assay: Antagonist activity at human NOD1 expressed in HEK-Blue cells assessed as inhibition of C12-iE-DAP-stimulated cell activation at 10 uM preincubated for 3 hrs followed by C12-iE-DAP addition measured after 20 hrs by SEAP reporter gene assay. The class given is cell-based. The gist of the method: (§1)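 HEK-Blue hNOD1 or hNOD2 cells preincubated with compound 3 h, then stimulated 20 h with C12-iE-DAP 50 ng/mL (NOD1) or MDP 100 ng/mL (NOD2); SEAP in supernatant quantified. Primary screen at 10 μM, hits repeated in triplicate; IC50 from dose-response, mean ± SD (n = 3), only for compounds reaching ≥50% inhibition at the screening concentration.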
For `NC(=O)CC[C@H]1NC(=O)c2cc(Oc3cccc4ccccc34)c(NC(=O)/C=C\c3ccc(F)cc3Cl)cc2NC1=O`, the inhibition was 70.6%.
Take `CCN(CC)C(=O)CC[C@@H]1C(=O)N(CCC(C)C)c2cc(Cl)ccc2C(=O)N1C`: the inhibition was -7.62%.
Same read-out and setting: to `CCCCCCCCCN1C(=O)[C@@H](CCC(=O)N2CCOCC2)N(C)C(=O)c2ccc(Cl)cc21` belongs 29.7%.
For the compound `CCCCCCCNC(=O)CC[C@H]1NC(=O)c2cc(Cl)ccc2NC1=O`, the inhibition was -7.88%.
Consider `CCN(CC)C(=O)CC[C@H]1NC(=O)c2cc(Cl)ccc2NC1=O`, for which the inhibition is -0.11%.
As to `COC(=O)CC[C@H]1NC(=O)c2cc(Oc3ccc(C)c(C)c3)c(NC(=O)COCc3ccccc3)cc2NC1=O`, the inhibition was found to be 73.8%.
On to `COC(=O)CC[C@H]1NC(=O)c2cc(N3CCOCC3)c(NC(=O)Cc3ccccc3)cc2NC1=O`, for which the inhibition was 13%.

The next assay addresses T1, Nucleotide-binding oligomerization domain-containing protein 1 (Homo sapiens). As to the kind of experiment: Antagonist activity at human NOD1 expressed in HEK-blue cells assessed as inhibition of C12-iE-DAP-stimulated cell activation at 5 uM preincubated for 3 hrs followed by C12-iE-DAP addition measured after 20 hrs by SEAP reporter gene assay. In kind it is cell-based.
For `CN(C)c1cccc(Oc2cc3c(cc2NC(=O)COCc2ccccc2)NC(=O)[C@@H](CCC(=O)N2CCNCC2)NC3=O)c1`, the inhibition was found to be 33.4%.
Still for that read-out and setting: the value for `COC(=O)CC[C@H]1NC(=O)c2cc(Oc3cccc(N(C)C)c3)c(NC(=O)COCc3ccsc3)cc2NC1=O` was 48.1%.
As for `CN1CCN(C(=O)CC[C@H]2NC(=O)c3cc(Oc4cccc(N(C)C)c4)c(NC(=O)COCc4ccccc4)cc3NC2=O)CC1`, the inhibition stood at 21.7%.
Turning to `CCCNC(=O)CC[C@@H]1NC(=O)c2cc(Oc3cccc(N(C)C)c3)c(NC(=O)COCc3ccccc3)cc2NC1=O`, the inhibition is 46.1%.
On the same count and under the same terms, the value for `COC(=O)CC[C@H]1NC(=O)c2cc(Oc3cccc(N(C)C)c3)c(NC(=O)COCc3ccoc3)cc2NC1=O` was 34.9%; that for `COC(=O)CC[C@H]1NC(=O)c2cc(Oc3cccc(N(C)C)c3)c(NC(=O)COCc3ccc(Cl)cc3Cl)cc2NC1=O` was 59.5%.
Consider `COC(=O)CC[C@H]1NC(=O)c2cc(Oc3ccccc3)c(NC(=O)COCc3ccc(C(F)(F)F)cc3)cc2NC1=O`, for which the inhibition is 42.4%.
As for `COC(=O)CC[C@H]1NC(=O)c2cc(Oc3cccc(N(C)C)c3)c(NC(=O)COCc3ccc(Cl)c(Cl)c3)cc2NC1=O`, the inhibition stood at 36%.
The same measure, in the same setting: to `CN(C)c1cccc(Oc2cc3c(cc2NC(=O)COCc2ccc(C(F)(F)F)cc2)NC(=O)CNC3=O)c1` belongs 38%.

The target of a further assay is T2, Nucleotide-binding oligomerization domain-containing protein 2 (Homo sapiens, UniProt Q9HC29). As to the kind of experiment: Antagonist activity at human NOD2 expressed in HEK-Blue cells assessed as inhibition of MDP-stimulated cell activation at 5 uM preincubated for 3 hrs followed by MDP addition measured after 20 hrs by SEAP reporter gene assay. In kind it is cell-based.
T2 sequence (Q9HC29 whole entry, the tested form may be a part): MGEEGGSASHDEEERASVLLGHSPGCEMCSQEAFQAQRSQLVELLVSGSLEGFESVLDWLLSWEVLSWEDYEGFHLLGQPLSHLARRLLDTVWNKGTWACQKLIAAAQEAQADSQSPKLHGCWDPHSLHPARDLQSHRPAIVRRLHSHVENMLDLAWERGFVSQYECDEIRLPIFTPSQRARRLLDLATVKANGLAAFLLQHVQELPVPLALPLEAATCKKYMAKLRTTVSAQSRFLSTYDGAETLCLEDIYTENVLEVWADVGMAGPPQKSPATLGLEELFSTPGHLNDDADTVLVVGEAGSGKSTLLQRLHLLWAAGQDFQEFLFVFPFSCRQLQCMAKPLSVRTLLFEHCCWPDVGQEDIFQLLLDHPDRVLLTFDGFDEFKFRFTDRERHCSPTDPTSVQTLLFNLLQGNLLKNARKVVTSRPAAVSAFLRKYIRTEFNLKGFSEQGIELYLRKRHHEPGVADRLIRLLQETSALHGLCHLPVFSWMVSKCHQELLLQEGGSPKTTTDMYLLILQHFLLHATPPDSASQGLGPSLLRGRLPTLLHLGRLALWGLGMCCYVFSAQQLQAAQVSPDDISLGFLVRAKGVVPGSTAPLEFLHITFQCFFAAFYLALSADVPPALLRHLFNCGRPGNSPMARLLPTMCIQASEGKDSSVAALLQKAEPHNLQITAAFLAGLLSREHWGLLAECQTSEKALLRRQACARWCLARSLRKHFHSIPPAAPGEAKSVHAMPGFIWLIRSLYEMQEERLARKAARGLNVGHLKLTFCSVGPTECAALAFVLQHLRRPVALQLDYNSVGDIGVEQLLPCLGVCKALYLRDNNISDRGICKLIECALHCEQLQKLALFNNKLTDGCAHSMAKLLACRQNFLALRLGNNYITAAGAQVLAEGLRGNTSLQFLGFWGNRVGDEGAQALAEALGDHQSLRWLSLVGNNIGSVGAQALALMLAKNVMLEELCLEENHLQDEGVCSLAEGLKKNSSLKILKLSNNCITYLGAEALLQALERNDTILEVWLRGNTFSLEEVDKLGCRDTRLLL
Consider `CN(C)c1cccc(Oc2cc3c(cc2NC(=O)COCc2ccccc2)NC(=O)[C@@H](CCC(=O)N2CCNCC2)NC3=O)c1`, for which the inhibition is 42.2%.
The same measure, in the same setting: the value for `COC(=O)CC[C@H]1NC(=O)c2cc(Oc3cccc(N(C)C)c3)c(NC(=O)COCc3ccsc3)cc2NC1=O` was 38.6%; that for `CN1CCN(C(=O)CC[C@H]2NC(=O)c3cc(Oc4cccc(N(C)C)c4)c(NC(=O)COCc4ccccc4)cc3NC2=O)CC1` was 38.8%; that for `CCCNC(=O)CC[C@@H]1NC(=O)c2cc(Oc3cccc(N(C)C)c3)c(NC(=O)COCc3ccccc3)cc2NC1=O` was 34.5%.
In the case of `COC(=O)CC[C@H]1NC(=O)c2cc(Oc3cccc(N(C)C)c3)c(NC(=O)COCc3ccoc3)cc2NC1=O`, the inhibition was 24.8%.
Still for that read-out and setting: to `COC(=O)CC[C@H]1NC(=O)c2cc(Oc3cccc(N(C)C)c3)c(NC(=O)COCc3ccc(Cl)cc3Cl)cc2NC1=O` belongs 30.9%; to `COC(=O)CC[C@H]1NC(=O)c2cc(Oc3ccccc3)c(NC(=O)COCc3ccc(C(F)(F)F)cc3)cc2NC1=O`, 29.8%; to `COC(=O)CC[C@H]1NC(=O)c2cc(Oc3cccc(N(C)C)c3)c(NC(=O)COCc3ccc(Cl)c(Cl)c3)cc2NC1=O`, 45.5%.
Same read-out and setting: to `CN(C)c1cccc(Oc2cc3c(cc2NC(=O)COCc2ccc(C(F)(F)F)cc2)NC(=O)CNC3=O)c1` belongs 31.6%.

The target of a further assay is T2, Nucleotide-binding oligomerization domain-containing protein 2. As to the kind of experiment: Antagonist activity at human NOD2 expressed in HEK-Blue cells assessed as inhibition of MDP-stimulated cell activation at 10 uM preincubated for 3 hrs followed by MDP addition measured after 20 hrs by SEAP reporter gene assay. In kind it is cell-based. Put shortly: as §1
With `Cc1ccc(Oc2cc3c(cc2NC(=O)C2CC2)NC(=O)[C@@H](CCC(=O)O)NC3=O)cc1C`, the inhibition is -3.78%.
Still for that read-out and setting: the value for `O=C(CC[C@H]1NC(=O)c2cc(N3CCOCC3)c(NC(=O)C3CC3)cc2NC1=O)NCCC1=CCCCC1` was -2.95%; that for `CCN(CC)C(=O)CC[C@H]1NC(=O)c2cc(Oc3cccc4ccccc34)c(NC(=O)/C=C\c3ccc(F)cc3Cl)cc2NC1=O` was 1.94%; that for `COC(=O)CC[C@@H]1C(=O)Nc2cc(Cl)ccc2C(=O)N1C` was -1.87%.
Same read-out and setting: the value for `COC(=O)CC[C@H]1NC(=O)c2cc(OC)c(NC(=O)c3cc(C(F)(F)F)cc(C(F)(F)F)c3)cc2NC1=O` was -5.32%; that for `NC(=O)CC[C@H]1NC(=O)c2cc(Oc3cccc4ccccc34)c(NC(=O)/C=C\c3ccc(F)cc3Cl)cc2NC1=O` was 54.8%.
On the same count and under the same terms, the value for `COC(=O)CCC1NC(=O)c2cc(Cl)ccc2N(C)C1=O` (centres undefined) was 1.87%; that for `CCCCCCCCCN1C(=O)[C@@H](CCC(=O)N2CCOCC2)N(C)C(=O)c2ccc(Cl)cc21` was 17.8%.
For the compound `CCCCCCCNC(=O)CC[C@H]1NC(=O)c2cc(Cl)ccc2NC1=O`, the inhibition worked out at 1.25%.
As for `CN(C)c1cccc(Oc2cc3c(cc2NC(=O)COCc2ccccc2)NC(=O)[C@@H](CCC(N)=O)NC3=O)c1`, the inhibition worked out at 3.93%.
Turning to `CCN(CC)C(=O)CC[C@H]1NC(=O)c2cc(Cl)ccc2NC1=O`, the inhibition is 21.5%.
On the same count and under the same terms, the value for `COC(=O)CC[C@H]1NC(=O)c2cc(Oc3ccc(C)c(C)c3)c(NC(=O)COCc3ccccc3)cc2NC1=O` was 54.4%; that for `COC(=O)CC[C@H]1NC(=O)c2cc(N3CCOCC3)c(NC(=O)Cc3ccccc3)cc2NC1=O` was 50.9%; that for `CCN(CC)C(=O)CC[C@@H]1C(=O)Nc2cc(Cl)ccc2C(=O)N1C` was -7.53%.
